Measured values pooled from the literature.
≈ marks a conversion by molar mass, not a printed value.
Organism: Acinetobacter baumannii
Effect on: microbial growth

`C[n+]1ccc(/C=C2\Sc3ccccc3N2CCCN2CCCCC2)c2ccccc21.[I-]` gave an MIC of 64 µg/mL (broth dilution; ATCC19606; drug-resistant strain).
`Fc1c(F)c(F)c(F)c(F)c1F` gave an MIC of greater than 250 µg/mL (ATCC19606).
`COc1ccc2cc1Oc1cc(ccc1OC)CCC(N[C@@H]1CCCc3ccccc31)CCCC2` (some centres unmarked) gave an MIC of greater than 100 µg/mL (broth dilution; ATCC19606).
`COC(=O)c1cc(-c2cccc(NC(=O)Nc3cccc(Br)c3)c2)on1` has an MIC of greater than 64 µg/mL (broth dilution; BAA1605).
The MIC of `CN[C@@H]1[C@H](O)[C@H](NC)[C@H]2O[C@@]3(O)C(=O)C[C@@H](C)O[C@H]3O[C@@H]2[C@H]1O` is reported as greater than 200 µg/mL (broth dilution; ATCC19606).
For `Cc1cc(/C=C2\Sc3ccccc3N2CCCN2CCC(C)CC2)c2ccccc2[n+]1C.[I-]`, the MIC was 16 µg/mL (broth dilution; ATCC19606; drug-resistant strain).
For `COC(=O)c1cc(-c2cccc(NC(=S)Nc3cccc(Cl)c3)c2)on1`, the MIC was greater than 64 µg/mL (broth dilution; BAA1605).
With `Fc1c(F)c(F)c(-c2c(F)c(F)c(F)c(F)c2F)c(F)c1F` the MIC was greater than 250 µg/mL (ATCC19606).
The MIC of `COC(=O)c1cc(-c2cccc(NC(=O)Nc3ccccc3OC)c2)on1` is reported as greater than 64 µg/mL (broth dilution; BAA1605).
For `C[n+]1c(/C=C/c2c[nH]c3ccccc23)cc(/C=C2\Sc3ccccc3N2CCCN2CCCC2)c2ccccc21.[I-]`, the MIC was 32 µg/mL (broth dilution; ATCC19606; drug-resistant strain).
`Cc1c(NN=C(C#N)C2=NC(=O)CS2)c(=O)n(-c2ccccc2)n1C` has an MIC of 0.43 µg/mL (≈ 1.21 µM) (broth dilution).
`CCOC(=O)c1cc(-c2cccc(NC(=O)Nc3ccc(Cl)c(Cl)c3)c2)on1` gave an MIC of greater than 64 µg/mL (broth dilution; BAA1605).
With `CN[C@H](CC(C)C)C(=O)N[C@H]1C(=O)N[C@@H](CC(N)=O)C(=O)N[C@H]2C(=O)N[C@H]3C(=O)N[C@H](C(=O)N[C@H](C(=O)O)c4cc(O)cc(O)c4-c4cc3ccc4O)[C@H](O)c3ccc(c(Cl)c3)Oc3cc2cc(c3O[C@@H]2O[C@H](CO)[C@@H](O)[C@H](O)[C@H]2O[C@H]2C[C@](C)(N)[C@H](O)[C@H](C)O2)Oc2ccc(cc2Cl)[C@H]1O` the MIC was 64 µg/mL (≈ 44.2 µM) (broth dilution; ATCC19606; drug-resistant strain).
`CC(=O)C1=C(O)C(CC(C)C)NC1=O` (centres unmarked) has an MIC of greater than 200 µg/mL (ATCC19606).
